From PubChem
DDE Tn6 FP inh = inhibitors of Tn6 peptide binding to human fibrin DD(E). Fibrin DD(E) TRITC-Tn6 fluorescence polarization displacement. inhibition, % at 8.3 µM. hit rate 0.21% among 370,000;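 active = inhibition above a per-campaign cutoff: mean of compounds within control limits plus 3 SD, cut at about 15% in these data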;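 also: 0% = median of all compound wells on the plate and 100% = blocking peptide control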
Target sequence (P02675 whole entry, looked up): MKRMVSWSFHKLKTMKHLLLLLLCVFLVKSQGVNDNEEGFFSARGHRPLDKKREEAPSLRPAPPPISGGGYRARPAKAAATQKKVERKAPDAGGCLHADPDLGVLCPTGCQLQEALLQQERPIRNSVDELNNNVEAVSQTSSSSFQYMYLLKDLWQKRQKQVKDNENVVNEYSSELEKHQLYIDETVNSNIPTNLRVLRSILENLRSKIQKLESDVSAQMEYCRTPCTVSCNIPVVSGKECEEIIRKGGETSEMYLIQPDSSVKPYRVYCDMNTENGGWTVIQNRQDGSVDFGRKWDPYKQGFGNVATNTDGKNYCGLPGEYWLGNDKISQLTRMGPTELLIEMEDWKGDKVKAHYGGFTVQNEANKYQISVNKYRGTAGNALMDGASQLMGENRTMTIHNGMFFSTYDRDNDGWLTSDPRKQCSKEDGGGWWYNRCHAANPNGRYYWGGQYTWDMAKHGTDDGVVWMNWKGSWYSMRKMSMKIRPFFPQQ
DDE Tn7 FP inh = DD(E)-Tn7 binding inhibition, primary FP screen | inhibition, % at 8.3 µM | hit rate 0.13% among 370,000 | AID 720508 | FP displacement of FITC-Tn7 peptide from fibrin DD(E); 0% = median of compound wells per plate | P02675;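 active = inhibition above the mean of compounds falling within the control limits plus 3 SD of them, cut at about 14% in these data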;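 also: 0% = plate median of compound wells and 100% = 10 µM Aha-Tn7 peptide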
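Assay system: Human clot-derived fibrin DD(E) complex | Buffer or medium: Tris/NaCl/CaCl2 buffer, pH 7.8 | Repeats: One replicate per compound | Benchmarks: Aha-Tn7 high control | Measure: % inhibition scaled between sample-field median and high-control FP | Schedule: 10 min plus 3 h, room temperature | Signal: Fluorescence polarization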
RTF Ca sens act = cardiac RTF calcium sensitization; activation, % at 7.2 µM; hit rate 0.24% among 340,000; P19429+P45379; IANBD-labeled TnC RTF fluorescence at EC20 calcium; 0% EC20 calcium, 100% full calcium;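 active = activation above the mean over all tested compounds plus 3 SD, cut at about 30% in these data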;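 also: rise in fluorescence read as greater calcium sensitivity of cardiac thin filaments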
C-LANA FP = inhibitors of KSHV LANA C-terminal domain DNA binding; MBP-C-LANA/FAM-LBS DNA binding, fluorescence polarization; inhibition, % at 9 µM; hit rate 0.078% among 340,000;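 active = highest replicate inhibition at or above 60% at 9 µM, even if other replicates fall short; inactive = all replicates below 60% inhibition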;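 also: 0% = neutral control wells and 100% = 4 µM acridine orange control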
Cardiac RTF inh = cardiac RTF calcium desensitization; IANBD-labeled cardiac RTF, Ca2+ fluorescence; AID 493244; inhibition, % at 7.15 µM; hit rate 0.12% among 340,000;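 active = inhibition above the mean inhibition of all tested compounds plus 3 SD, cut at about 17% in these data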;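 also: assay run at fixed EC70 calcium of 1.6 mM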
Keap1 Nrf2 FP = inhibitors of human Keap1-Nrf2 protein-protein interaction. hit rate 0.15% among 340,000. Keap1 Kelch-Nrf2 peptide fluorescence polarization, 1536-well. AID 504523. inhibition, % at 9.4 µM. Q14145; in the data active = inhibition above about 12%;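 also: human Keap1 Kelch domain with fluorescein labeled Nrf2 9mer peptide probe; 0% = neutral control wells and 100% = peptide positive control; higher means more block of Keap1 binding to Nrf2 peptide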
DDE Tn6 FP ctr = DD(E)-Tn6 binding inhibition, counter-screen; shares compounds with DDE Tn6 FP inh; Fibrin DD(E), TRITC-Tn6 fluorescence polarization displacement; 0% = median of compound wells, not DMSO; inhibition, % at 8.3 µM; hit rate 2% among 680;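 active = inhibition above the mean of test compounds lying between the control limits plus 3 SD of those, cut at about 14% in these data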;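 also: 0% = median of compound wells and 100% = wells with Aha-Tn7 blocking peptide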
Tn6 DDE conf = DD(E)-Tn6 binding inhibition, FP confirmation | shares compounds with DDE Tn6 FP inh | FP displacement of TRITC-Tn6 peptide from DD(E); 0% = per-plate median of test wells | inhibition, % at 8.3 µM | hit rate 10% among 680 | AID 720631;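 active = inhibition above the mean of compounds lying within the control limits plus 3 SD, cut at about 16% in these data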;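 also: 100% = high control wells holding a competing inhibitor peptide at 10 µM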
Numbers without * were called inactive; x = no result given. An excerpt weighted towards active compounds, which were near 0.73% of everything screened.

SMILES	DDE Tn6 FP inh	DDE Tn7 FP inh	RTF Ca sens act	C-LANA FP	Cardiac RTF inh	Keap1 Nrf2 FP	DDE Tn6 FP ctr	Tn6 DDE conf
CCCCCCCCCCCNC(=O)c1ccoc1C	17*	0	-6	1	-6	-4	9	3
CCCCC(=Nc1ccc(N)cc1)C1=C(O)C(C(=O)OC)C(C)(C)CC1=O (centres undefined)	121*	4	4	0	-8	-1	-4	9
COc1ccccc1NCC(=O)N/N=C/c1c(O)ccc2ccccc12	-13	-13	-3	3	0	0	x	x
CCOc1ncccc1C(=O)NCc1ccc(OC)c(OC)c1	1	-1	-5	-1	0	-4	x	x
CCCC(=O)N1CCC1(C)C(=O)NS(=O)(=O)c1cccc(C)c1 (centres undefined)	2	-1	x	x	x	x	x	x
CCCS(=O)(=O)NC(=O)C1(C)CCN(C(=O)c2cccc(OC(F)(F)F)c2)C1 (centres undefined)	15*	4	x	x	x	x	-8	-8
CN1CC=C2C(C#N)=C(N)C(C#N)(C#N)[C@H](c3cccc(Cl)c3)C2C1 (some centres undefined)	18*	-2	27	28	-34	4	4	-4
C=CCn1c(-c2ccc(F)cc2)n[nH]c1=S	16*	-3	3	-1	5	-2	-2	-21
CCc1nc2c(OCCn3cccc3)cccn2c1N(C)C(=O)c1ccco1	-12	0	x	x	x	x	x	x
Cc1ccc(C=C(C#N)C(=O)c2ccccc2)cc1	-1	-2	x	x	x	x	x	x
CS(=O)(=O)c1cccc(C(=O)Nc2ccccc2Cc2ccccc2)c1	16*	-3	4	-1	-8	-1	0	-3
COc1ccc(N/C(=C\C(=O)c2ccccc2)c2ccccc2)cc1OC	3	-1	x	x	x	x	x	x
CC1CCN(S(=O)(=O)c2ccc(C(=O)Nc3nnc(C4CC4)o3)cc2)CC1	21*	2	-1	2	1	2	-3	-4
Cc1ccc(C)c(Cn2nnc3c(=O)[nH]c(C4CCN(S(=O)(=O)c5ccc(S(=O)(=O)NC6CC6)cc5)CC4)nc32)c1	18*	-2	-6	1	-34	5	6	6
CC(=O)NCc1ccc(S(=O)(=O)NC(C(=O)O)C(C)C)cc1 (centres undefined)	16*	8	0	0	-12	-1	-6	-10
COc1cccc(N2CCN(S(=O)(=O)c3cc4c(cc3C)N(C)CCO4)CC2)c1	-8	2	-2	-1	-3	-3	x	x
Clc1ccc(-c2nnc(SCc3cccc4ccccc34)n2Cc2ccco2)cc1	-6	-13	x	x	x	x	x	x
COc1ccc(CCN2CC(C(=O)OCC(=O)c3c(N)n(CC(C)C)c(=O)n(C)c3=O)CC2=O)cc1OC (centres undefined)	44*	1	x	x	x	x	4	-4
Cc1cccc(NC(=O)CCN2CC(C)OC(C)C2)c1 (centres undefined)	-2	-4	6	0	-4	-6	x	x
NC(=O)c1sc2nc3c(c(-c4ccco4)c2c1N)CCCC3	-1	4	3	1	-7	4	x	x
COc1cc(CNC2CCCCCCC2)cc(Cl)c1OC	17*	7	7	2	-7	-7	-4	-6
COc1cc(C2CC(=O)C3=C(C2)Nc2ncnn2C3c2cccs2)cc(OC)c1OC (centres undefined)	0	-6	x	x	x	x	x	x
COc1ccc(N=Nc2ccc(N)nc2N)cc1	9	-3	-6	0	0	-3	x	x
C#CCn1c(S(=O)(=O)Cc2ccccc2Cl)nc(-c2ccccc2)c1-c1ccccc1	16*	-3	-10	1	2	1	12	8
O=c1oc2cc(O)c(Cl)cc2c2ccccc12	-12	3	5	0	-5	-1	x	x
SMILES	DDE Tn6 FP inh	DDE Tn7 FP inh	RTF Ca sens act	C-LANA FP	Cardiac RTF inh	Keap1 Nrf2 FP	DDE Tn6 FP ctr	Tn6 DDE conf
CC(C)C[C@@H]1COc2cc(Br)ccc2S(=O)(=O)N1Cc1cn(Cc2ccc(Br)cc2)nn1	8	-8	x	x	x	x	x	x
COc1ccc(/C=N/n2c(SC)nnc(C(C)(C)C)c2=O)cc1	11	-9	-2	1	0	1	x	x
COc1cc(NS(=O)(=O)c2ccc(NC(=S)NC(=O)/C=C/c3ccc(F)cc3)cc2)ncn1	19*	2	-4	0	-4	-3	-6	-10
CCn1c(=O)c(=O)[nH]c2cc(C(=O)NC3CCCc4ccccc43)ccc21 (centres undefined)	18*	10	1	0	-7	3	-1	-2
N#CN1CCC(NS(=O)(=O)c2ccc(F)cc2)C1 (centres undefined)	5	4	x	x	x	x	x	x
CC(C)CN1C(=O)[C@@]2(CC(=O)N(C)C2c2ccccc2)c2cc(-n3cc(CO)nn3)ccc21 (some centres undefined)	9	-1	x	x	x	x	x	x
CCN(CC)c1cccc(OCC(=O)N(C)CCC#N)c1	88*	6	15	-1	-15	-3	9	10
O=C(Nc1cccc([N+](=O)[O-])c1)c1ccc([N+](=O)[O-])o1	18*	-2	x	x	x	x	2	1
CC(C)OCCCNC(=S)N1CCC(C(=O)c2ccc(Cl)cc2)CC1	2	5	-4	2	6	-3	x	x
CCCCOCC1CN(CCCC)S(=O)(=O)c2c(NCc3cc(OC)c(OC)c(OC)c3)cccc2O1 (centres undefined)	5	7	x	x	x	x	x	x
O=C(Cn1c(=O)[nH]c2ccsc2c1=O)N1CCN(c2ccc(F)cc2)CC1	16*	1	x	x	x	x	2	-3
CCn1c(=S)sc2c(=O)n(-c3ccccc3)c(=S)[nH]c21	18*	4	2	-2	9	1	8	-15
CCOC(=O)c1ccc(-c2ccc(/C=C(\C#N)C(=O)NCC3CCCO3)o2)cc1 (centres undefined)	18*	6	10	8	-6	4	-5	-9
CC(NC(=O)Nc1ccc(O)cc1)(C(F)(F)F)C(F)(F)F	29*	-1	-5	2	0	-1	-6	-7
Cc1cc(C)n(Cc2ccc(C(=O)O)cc2)n1	5	-9	-1	1	0	-2	x	x
O=c1c2cccnc2[nH]c(=S)n1CCCN1CCN(c2ccccc2F)CC1	17*	7	-5	0	5	-2	1	-1
